Results reported in PubChem BioAssay.
Calls of active or inactive are those of the source.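 How the source made its calls, unless noted: active means viability at or below 10% of carrier control in both of two separate runs; inconclusive means viability at or below 10% in only one of the two runs; inactive means the rest.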

Key:
[1] = reducers of endogenous Her2 protein level, primary screen, SKBR3 breast tumor cells, AlphaScreen, ATP viability (AID 461;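 active means Her2 level under about 52% in both replicate screens, with viability over 70% of control, limit read from the data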;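 on Her2 level: lower value means less Her2 protein in the cells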;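 on viability: percent of carrier control wells set as 100% viability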); settings: 18-24 h, measured here: SKBR3 viability, ATP luminescence, at 10 µM
[2] = target: Receptor tyrosine-protein kinase erbB-2 (Homo sapiens) (UniProt P04626); assay: as above; settings: 18-24 h, at 10 µM, stronger effect = lower value
[3] = SK-BR-3 cell growth inhibitors, pilot screen, 24 h, human (AID 572); settings: SK-BR-3 viability, CellTiter-Glo luminescence, at 10 µM, stronger effect = lower value;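 further: compound exposure lasted between 18 and 24 h rather than exactly 24 h; 100% = carrier-treated control wells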
[4] = HUVEC growth inhibition – cell-based, human, primary screen (AID 575;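 active means viability at or below 30% in both replicate assays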;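 further: 100% = median of untreated cell wells with 0.1% DMSO on each plate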); settings: HUVEC proliferation, CellTiter-Glo luminescence, 72 h; at 10 µM; stronger effect = lower value
How it was run: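 Timing: 72 h treatment at 37 °C; material: HUVEC primary cells; technique: CellTiter-Glo luminescence measuring cellular ATP; controls: vehicle and MePR control wells; measure: percent of median DMSO-control luminescence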

[5] = growth inhibitors of H69AR lung tumor, primary screen, human, duplicate replicates (AID 580;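 active means viability at or under a set limit in both replicates, limit being median viability minus 3 SD, cut at about 48% in these data, passing the limit was not always enough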;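 further: 100% = mean luminescence of untreated wells and 0% = no signal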); settings: H69AR lung tumor cells viability, ATP luminescence, 72 h; at 10 µM; stronger effect = lower value
[6] = reversal of MRP1-mediated doxorubicin resistance, pilot screen, H69AR cells, doxorubicin co-treatment (AID 601;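 active means viability loss from added drug above about 55%, and viability with drug at most 40%, in both replicates, limit read from the data, passing the limit was not always enough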); settings: CellTiter-Glo, 72 h, at 10 µM; for differential viability (reversal): stronger effect = higher value
[7] = 384-well plate pilot, post-Golgi transport modulator project, inhibition of yeast transport mutant growth (AID 636; in the data active means inhibition above about 31%); settings: absorbance 615 nm, about 18 h, stronger effect = higher value
[8] = growth suppression of yeast trafficking mutant, preliminary HTS, modulators of trafficking downstream of Golgi apparatus project, 1536-format plate, OD 615 nm (AID 637; in the data active means inhibition above about 30%); settings: yeast transport mutant growth, absorbance 615 nm, 18 h; stronger effect = higher value
[9] = H69AR cells + 2 uM doxorubicin, measured here: viability with 2 uM doxorubicin, stronger effect = lower value
[10] = H69AR cells, compound alone cytotoxicity

Receptor tyrosine-protein kinase erbB-2 (Homo sapiens), sequence (P04626 whole entry, looked up): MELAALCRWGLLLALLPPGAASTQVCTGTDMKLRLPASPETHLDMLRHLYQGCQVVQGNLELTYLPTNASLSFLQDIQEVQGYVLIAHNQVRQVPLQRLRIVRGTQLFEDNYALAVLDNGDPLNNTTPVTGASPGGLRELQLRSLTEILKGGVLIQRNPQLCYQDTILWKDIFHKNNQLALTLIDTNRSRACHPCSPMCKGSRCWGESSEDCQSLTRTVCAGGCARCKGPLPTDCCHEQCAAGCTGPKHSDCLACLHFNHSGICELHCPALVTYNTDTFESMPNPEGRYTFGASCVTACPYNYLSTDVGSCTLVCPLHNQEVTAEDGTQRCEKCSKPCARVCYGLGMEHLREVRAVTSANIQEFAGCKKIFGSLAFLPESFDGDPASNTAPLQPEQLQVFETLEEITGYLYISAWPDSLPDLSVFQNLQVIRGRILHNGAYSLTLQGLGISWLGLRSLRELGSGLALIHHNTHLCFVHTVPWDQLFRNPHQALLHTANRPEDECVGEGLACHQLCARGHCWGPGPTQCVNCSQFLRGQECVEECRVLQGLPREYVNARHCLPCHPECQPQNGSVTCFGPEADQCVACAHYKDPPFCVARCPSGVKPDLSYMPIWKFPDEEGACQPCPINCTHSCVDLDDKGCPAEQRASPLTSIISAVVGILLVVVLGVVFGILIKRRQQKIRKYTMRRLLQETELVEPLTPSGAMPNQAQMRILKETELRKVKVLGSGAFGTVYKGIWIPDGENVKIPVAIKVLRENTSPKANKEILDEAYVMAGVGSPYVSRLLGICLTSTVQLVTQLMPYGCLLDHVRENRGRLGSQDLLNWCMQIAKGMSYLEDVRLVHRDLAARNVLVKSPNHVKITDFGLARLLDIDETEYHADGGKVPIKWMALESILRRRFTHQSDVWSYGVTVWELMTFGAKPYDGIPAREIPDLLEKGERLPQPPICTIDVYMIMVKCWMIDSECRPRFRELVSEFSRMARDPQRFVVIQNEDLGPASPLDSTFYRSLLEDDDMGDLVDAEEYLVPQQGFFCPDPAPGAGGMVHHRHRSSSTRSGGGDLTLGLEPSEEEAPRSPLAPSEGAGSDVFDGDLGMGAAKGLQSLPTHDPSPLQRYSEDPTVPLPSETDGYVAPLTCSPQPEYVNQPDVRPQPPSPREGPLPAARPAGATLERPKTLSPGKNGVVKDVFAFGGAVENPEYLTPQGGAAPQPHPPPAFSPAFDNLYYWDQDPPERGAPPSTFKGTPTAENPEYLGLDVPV

Compound	viability [1] [%]	Her2 level [2]	viability [3]	viability [4]	viability [5]	differential viability (reversal) ([6]; H69AR cells + 2 uM doxorubicin)	viability [6, 9] [%]	viability [6, 10] [%]	inhibition [7]	inhibition [8]
CC(C)CN(CC(C)C)C(=O)C12CCC(C)(C(=O)C1)C2(C)C (stereo not given)	74	103% (inactive)	74% (inactive)	110% (inactive)	96.8% (inactive)	12.3% (inactive)	84.4	96.8	1.33% (inactive)	-7.62% (inactive)
COc1ccc(Cc2nc(-c3ccc(Br)cc3)no2)cc1	72.5	106% (inactive)	72.5% (inactive)	92.8% (inactive)	98.2% (inactive)	-2.99% (inactive)	101	98.2	-0.13% (inactive)	-12.3% (inactive)
O=C(COC(=O)c1ccco1)NCc1cccs1	112	97.5% (inactive)	112% (inactive)	98.9% (inactive)	106% (inactive)	10.7% (inactive)	95.3	106	-7.76% (inactive)	0% (inactive)
CCCCc1ccc(NC(=O)COCC)cc1	110	94% (inactive)	110% (inactive)	92.1% (inactive)	93.1% (inactive)	7.21% (inactive)	85.9	93.1	-2.63% (inactive)	5.08% (inactive)
CC1CCC(NC(=O)C2CCN(c3cnccn3)CC2)CC1 (stereo not given)	96	95% (inactive)	96% (inactive)	88.6% (inactive)	92.5% (inactive)	11.3% (inactive)	81.2	92.5	-1.76% (inactive)	-2.7% (inactive)
CCN(CC)C(=O)c1sc2nc(-c3cccs3)cc(-c3cccs3)c2c1N	102	88.5% (inactive)	102% (inactive)	76.2% (inactive)	71.8% (inactive)	-12.7% (inactive)	84.5	71.8	-4.67% (inactive)	21% (inactive)
O=C(Nc1ccc(S(=O)(=O)N2CCc3ccccc32)cc1)c1ccc2c(c1)OCO2	77	75.5% (inactive)	77% (inactive)	76.7% (inactive)	103% (inactive)	2.24% (inactive)	100	103	3.51% (inactive)	-8.73% (inactive)
CCOC(=O)CSc1nn(C)c(=S)s1	97.5	106% (inactive)	97.5% (inactive)	73.2% (inactive)	102% (inactive)	7.25% (inactive)	94.9	102	-2.4% (inactive)	-1.5% (inactive)
CCOc1cc(NC(=O)c2ccco2)c(OCC)cc1NC(=O)COc1ccccc1C	67	77.5% (inactive)	67% (inactive)	60.9% (inactive)	7.87% (active)	-4.53% (inactive)	12.4	7.87	-5.6% (inactive)	-6.19% (inactive)
COc1ccc(S(=O)(=O)N(CCN2CCOCC2)Cc2cc(OC)ccc2OC)cc1	91	88.5% (inactive)	91% (inactive)	96.2% (inactive)	70% (inactive)	3.16% (inactive)	66.8	70	-3.25% (inactive)	-5.08% (inactive)
CC(=O)Nc1ccc(NC(=O)C(C)Oc2ccccc2F)cc1 (stereo not given)	102	102% (inactive)	102% (inactive)	113% (inactive)	103% (inactive)	18.8% (inactive)	84	103	-5.97% (inactive)	-2.22% (inactive)
CC(C)CC(=O)N1CCN(S(=O)(=O)c2ccc(F)cc2)CC1	86.5	102% (inactive)	86.5% (inactive)	86.5% (inactive)	94.9% (inactive)	9.04% (inactive)	85.8	94.9	2.56% (inactive)	27% (inactive)
CCn1c(CSc2nnc(-c3cccnc3)n2-c2ccccc2C)nc2cc(C(=O)O)ccc21	95.5	109% (inactive)	95.5% (inactive)	94% (inactive)	99.1% (inactive)	11.4% (inactive)	87.8	99.1	-3.56% (inactive)	-7.3% (inactive)
CCOc1ccc(-c2nc(S(=O)(=O)c3ccccc3)c(NCc3cccnc3)o2)cc1	97	94% (inactive)	97% (inactive)	94.2% (inactive)	97.6% (inactive)	6.18% (inactive)	91.4	97.6	1.33% (inactive)	-1.13% (inactive)
Cc1ccc(S(=O)(=O)N2CCN(C(=O)CN3CCOCC3)C2C(C)C)cc1 (stereo not given)	99.5	102% (inactive)	99.5% (inactive)	102% (inactive)	104% (inactive)	9.15% (inactive)	94.5	104	-2.86% (inactive)	-2.54% (inactive)
CC(=O)c1c(OCC(=O)O)ccc2c(C)cc(=O)oc12	136	104% (inactive)	136% (inactive)	101% (inactive)	91.8% (inactive)	3.1% (inactive)	88.7	91.8	-5.66% (inactive)	6.07% (inactive)
CCCCN(CC)S(=O)(=O)N1CCC(C(=O)NCc2ccc(F)cc2)CC1	97	113% (inactive)	97% (inactive)	109% (inactive)	101% (inactive)	0.67% (inactive)	101	101	-4.34% (inactive)	2.62% (inactive)
Clc1ccc(OCCCn2cncn2)cc1Cl	104	99% (inactive)	104% (inactive)	92.5% (inactive)	80.2% (inactive)	-6.33% (inactive)	86.5	80.2	2.03% (inactive)	16.4% (inactive)
COC(=O)c1oc2ccc(OC)cc2c1N	107	88% (inactive)	107% (inactive)	82.4% (inactive)	100% (inactive)	13.9% (inactive)	86.2	100	-2.53% (inactive)	-4.84% (inactive)
CCCCC(CC)C(=O)Nc1ccccc1C#N (stereo not given)	96	95% (inactive)	96% (inactive)	98.6% (inactive)	89.1% (inactive)	8.93% (inactive)	80.1	89.1	-4.34% (inactive)	4.29% (inactive)
Cc1ccccc1OCc1nc2ccccc2c(=O)n1/N=C/c1ccco1	102	100% (inactive)	102% (inactive)	71% (inactive)	104% (inactive)	8.3% (inactive)	95.3	104	0.53% (inactive)	-2.9% (inactive)
O=C(Nc1cccc2ncccc12)c1ccc2c(c1)OCCO2	84	104% (inactive)	84% (inactive)	100% (inactive)	104% (inactive)	11.7% (inactive)	92.1	104	-1.17% (inactive)	-3% (inactive)
CCNCc1cc2cc(C)ccc2[nH]c1=O	106	99% (inactive)	106% (inactive)	80.6% (inactive)	82.7% (inactive)	-7.93% (inactive)	90.6	82.7	-8.78% (inactive)	-7% (inactive)
CCCCC(=NCCO)C1=C(O)C(C(=O)OC)C(C)(C)CC1=O (stereo not given)	90.5	93% (inactive)	90.5% (inactive)	99.7% (inactive)	89.5% (inactive)	-0.975% (inactive)	90.5	89.5	-3.68% (inactive)	-3.81% (inactive)
O=C(Cn1c(NCCO)nc2ccccc21)c1ccccc1	100	100% (inactive)	100% (inactive)	99.6% (inactive)	104% (inactive)	3.85% (inactive)	101	104	-2.16% (inactive)	2.7% (inactive)
O=C1CSC(c2cn(-c3ccccc3)nc2-c2cccs2)N1CC1CCCO1 (stereo not given)	102	90% (inactive)	102% (inactive)	71.9% (inactive)	95.7% (inactive)	-0.73% (inactive)	96.4	95.7	-2.11% (inactive)	2.58% (inactive)
Cc1cc(NS(=O)(=O)c2ccc(NC(=O)C(C)N3C(=O)c4ccccc4C3=O)cc2)nc(C)n1 (stereo not given)	99	92% (inactive)	99% (inactive)	112% (inactive)	97.4% (inactive)	5.72% (inactive)	91.7	97.4	-2.89% (inactive)	5.25% (inactive)
c1cncc(-c2nc3c4ccccc4nc(N4CCC(N5CCCCC5)CC4)n3n2)c1	93.5	79.5% (inactive)	93.5% (inactive)	80.1% (inactive)	84.1% (inactive)	2.83% (inactive)	81.2	84.1	-9.73% (inactive)	-0.48% (inactive)
